From ChEMBL document CHEMBL2157969, “Chalcone inhibitors of the NorA efflux pump in Staphylococcus aureus whole cells and enriched everted membrane vesicles” (Bioorg Med Chem, 2012)
Calls of active or inactive are those of the source. The rule behind the calls is not given here.

What was measured:
Escherichia coli [1] = experiment: Inhibition of Hoechst 33342 dye in norA-deficient Escherichia coli DH10B expressing pTrc99A at 2 ug/mL by spectrofluorometer analysis; type: functional, organism-based; details: K-12 DH10B
How it was run: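 Everted membrane vesicles were made from overnight E. coli DH10B carrying pTrcHis2C-norA or control pTrc99A. PMSF (0.1 mM final) was added before French press and DNase (0.1 mg/mL final) to the lysate. Vesicles were diluted to 80 µg protein/mL in 50 mM potassium HEPES, 8.5 mM NaCl, 2 mM MgCl2, pH 7.2. Hoechst 33342 was added, then Mg2+-ATP after the signal stabilised (~30 s). Inhibitor was added at 150–160 s. Fluorescence ex 355/em 457 nm over 300 s.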

[2] = target: T1, Quinolone resistance protein NorA (Staphylococcus aureus) (UniProt P0A0J7); experiment: Inhibition of norA-mediated ethidium bromide efflux in methicillin-resistant Staphylococcus aureus SA-1199B at 2.5 ug/ml by spectrofluorometric analysis
T1 sequence (whole entry): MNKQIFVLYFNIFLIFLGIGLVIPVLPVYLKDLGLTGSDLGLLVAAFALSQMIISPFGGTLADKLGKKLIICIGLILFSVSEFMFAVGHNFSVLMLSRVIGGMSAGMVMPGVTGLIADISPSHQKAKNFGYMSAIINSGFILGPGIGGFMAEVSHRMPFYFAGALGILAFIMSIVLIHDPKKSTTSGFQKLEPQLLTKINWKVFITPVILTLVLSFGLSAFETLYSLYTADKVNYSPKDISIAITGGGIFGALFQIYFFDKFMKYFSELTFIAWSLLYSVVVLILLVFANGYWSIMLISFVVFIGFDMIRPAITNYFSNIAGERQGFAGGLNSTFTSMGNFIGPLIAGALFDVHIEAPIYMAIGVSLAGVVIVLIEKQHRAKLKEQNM
How it was run: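 Whole-cell efflux assay, strain grown in Mueller Hinton II broth; compounds dissolved in DMSO, 1% DMSO in MHB II as negative control, reserpine as positive control. Background read from a pellet resuspended in clean MHB II. Fluorescence read in duplicate at ex 530 nm / em 600 nm; the mean is reported as percent reduction of efflux versus control.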

[3] = target: T1, Quinolone resistance protein NorA (Staphylococcus aureus); experiment: Inhibition of norA-mediated ethidium bromide efflux in methicillin-resistant Staphylococcus aureus SA-1199B at 5 ug/ml by spectrofluorometric analysis
How it was run: (§1)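 Ethidium bromide efflux from S. aureus cells in MHB II, compounds dissolved in DMSO. Reserpine 20 µg/mL as positive control and 1% DMSO as negative control; background taken from a resuspended pellet in clean medium. Fluorescence read at ex 530/em 600 nm in duplicate; mean given as percent reduction of efflux versus control.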

[4] = target: T1, Quinolone resistance protein NorA (Staphylococcus aureus); experiment: Inhibition of norA-mediated ethidium bromide efflux in methicillin-resistant Staphylococcus aureus SA-1199B at 10 ug/ml by spectrofluorometric analysis; how it was run: as §1
[5] = target: T1, Quinolone resistance protein NorA (Staphylococcus aureus); experiment: Inhibition of norA-mediated ethidium bromide efflux in methicillin-resistant Staphylococcus aureus SA-1199B at 20 ug/ml by spectrofluorometric analysis; how it was run: as §1
[6] = target: T2, Quinolone resistance protein NorA (Staphylococcus aureus, UniProt P0A0J7); experiment: Inhibition of norA-mediated ethidium bromide efflux in methicillin-resistant Staphylococcus aureus SA-1199B by spectrofluorometric analysis; how it was run: as §1
T2 sequence (P0A0J7 whole entry): T1 sequence (whole entry)

[7] = target: T1, Quinolone resistance protein NorA (Staphylococcus aureus); experiment: Inhibition of norA in Staphylococcus aureus SA-1199B overexpressing norA assessed as fold reduction in ciprofloxacin MIC at 12.5 ug/mL by checkerboard assay
How it was run: (§2)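 Checkerboard in MHB with twofold serial dilutions: ciprofloxacin 0.05–12.5 µg/mL against inhibitor 0.2–25 µg/mL. Inoculum 5 × 10⁵ cfu/mL, 20 h at 35 °C, visual MIC read-out. Fold reduction of ciprofloxacin MIC recorded at the inhibitor concentration giving it. FIC index is the sum of both drugs' FICs; ≤0.5 counts as synergy.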

Staphylococcus aureus [8] = experiment: Antibacterial activity against Staphylococcus aureus SA-1199B overexpressing norA at 0.2 to 25 ug/ml after 20 hrs by microdilution method; type: functional, organism-based
How it was run: (§3)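 Broth microdilution in Mueller Hinton broth II with an inoculum of 5 × 10⁵ cfu/mL, incubated 20 h at 35 °C. MIC is the lowest concentration with no visible growth. Controls were bacteria with DMSO at up to about 1%, and ciprofloxacin. Run to CLSI/EUCAST guidelines in duplicate or more.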

Staphylococcus aureus [9] = experiment: Antibacterial activity against Staphylococcus aureus ATCC 29213 […] at 0.2 to 25 ug/ml after 20 hrs by microdilution method; type: functional, organism-based; how it was run: as §3
[10] = target: T1, Quinolone resistance protein NorA (Staphylococcus aureus); details: ATCC 29213
Escherichia coli [11] = experiment: Inhibition of acridine orange efflux in norA-deficient Escherichia coli DH10B expressing pTrc99A at 2 ug/mL by spectrofluorometer analysis; type: functional, organism-based; details: K-12 DH10B
How it was run: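 Proton gradient was read with acridine orange (500 nM final) in NorA-enriched or pTrc99A control everted E. coli DH10B vesicles. Buffer: 50 mM potassium HEPES, 8.5 mM NaCl, 2 mM MgCl2, pH 7.2. Vesicles were energised with Mg2+-ATP. Valinomycin and nigericin dissipated the gradients, and norfloxacin was given at 10 µM. Fluorescence ex 494/em 530 nm.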

[12] = target: T1, Quinolone resistance protein NorA (Staphylococcus aureus); experiment: Inhibition of norA in Staphylococcus aureus SA-1199B overexpressing norA assessed as fold reduction in ciprofloxacin MIC by checkerboard assay; how it was run: as §2
[13] = target: T1, Quinolone resistance protein NorA (Staphylococcus aureus); details: SA-1199B
[14] = target: T1, Quinolone resistance protein NorA (Staphylococcus aureus); experiment: Inhibition of norA in Staphylococcus aureus ATCC 29213 assessed as fold reduction in ciprofloxacin MIC at 12.5 ug/mL by checkerboard assay
[15] = target: T1, Quinolone resistance protein NorA (Staphylococcus aureus); experiment: Inhibition of norA in Staphylococcus aureus SA-1199B overexpressing norA assessed as fold reduction in ciprofloxacin MIC by checkerboard assay
[16] = target: T1, Quinolone resistance protein NorA (Staphylococcus aureus); experiment: Inhibition of norA in Staphylococcus aureus ATCC 29213 overexpressing norA assessed as fold reduction in ciprofloxacin MIC at 3.13 ug/mL by checkerboard assay; how it was run: as §2
[17] = target: T1, Quinolone resistance protein NorA (Staphylococcus aureus); experiment: Inhibition of norA in Staphylococcus aureus SA-1199B overexpressing norA assessed as fold reduction in ciprofloxacin MIC at 25 ug/mL by checkerboard assay
[18] = target: T1, Quinolone resistance protein NorA (Staphylococcus aureus); experiment: Inhibition of norA in Staphylococcus aureus ATCC […] assessed as fold reduction in ciprofloxacin MIC at 25 ug/mL by checkerboard assay
[19] = target: T1, Quinolone resistance protein NorA (Staphylococcus aureus); experiment: Inhibition of norA in Staphylococcus aureus SA-1199B overexpressing norA assessed as fold reduction in ciprofloxacin MIC at 3.13 ug/mL by checkerboard assay; how it was run: as §2
Staphylococcus aureus [20] = experiment: Antibacterial activity against Staphylococcus aureus SA-1199B overexpressing norA at 25 ug/ml after 20 hrs by microdilution method; type: functional, organism-based; how it was run: as §3
Staphylococcus aureus [21] = experiment: Antibacterial activity against Staphylococcus aureus ATCC […] at 25 ug/ml after 20 hrs by microdilution method; type: functional, organism-based; how it was run: as §3

Structure (SMILES) | inhibition (Escherichia coli [1]) | inhibition [2] | inhibition [3] | inhibition [4] | inhibition [5] | IC50 [6] | Activity (Staphylococcus aureus [8]) | Activity (Staphylococcus aureus [9]) | other results
COc1ccc(C(=O)/C=C/c2cccc(N(C)C)c2)c(OC)c1OC | inactive |  |  |  |  |  |  |  | 
COc1cccc(/C=C/C(=O)c2ccc(O)cc2)c1OC | inactive | 11.7% | 38% | 73.3% | 90.8% | 24.3 µM | inactive | inactive | fractional inhibitory concentration index (FICI) [7]: 0.25; FICI [10]: 0.25
COc1cc(O)cc(C)c1/C=C/C(=O)c1ccc(O)cc1 | inactive | 36.6% | 63.7% | 84.3% | 91.7% | 13.4 µM | inactive | inactive | inhibition (Escherichia coli [11]): inactive; inhibition [12]: Dose-dependent effect; FICI [13]: 0.25; fractional inhibitory concentration index (FICI) [14]: 0.25; inhibition [15]: Dose-dependent effect
C=CCOc1ccccc1C(=O)/C=C/c1ccc(OCC(=O)O)cc1 | inactive | 14.7% | 46.2% | 79.9% | 87.1% | 16.9 µM | inactive | inactive | inhibition [12]: Dose-dependent effect; fractional inhibitory concentration index (FICI) [16]: 0.25; FICI [13]: 0.25; inhibition [15]: Dose-dependent effect
COC(=O)[C@H]1[C@H]2C[C@@H]3c4[nH]c5cc(OC)ccc5c4CCN3C[C@H]2C[C@@H](OC(=O)c2cc(OC)c(OC)c(OC)c2)[C@@H]1OC [RESERPINE] |  | 30% | 48.1% | 71.8% |  | 8.2 µM |  |  | FICI [13]: 0.25; FICI [10]: 0.25
COc1ccc(CCN(C)CCCC(C#N)(c2ccc(OC)c(OC)c2)C(C)C)cc1OC (centres undefined) | inactive |  |  |  |  |  |  |  | 
COc1ccc(/C=C/C(=O)c2ccccc2OC)c(OC)c1 | inactive |  |  |  |  |  |  |  | 
COc1cc(OC)c(/C=C/C(=O)c2ccc(O)cc2)c(OC)c1 | inactive |  |  |  |  |  |  |  | 
CN(C)CCOc1ccc(C(=O)/C=C/c2ccccc2F)cc1 | inactive | 33.7% | 48.5% | 70.3% | 97% | 18.1 µM | inactive | inactive | fractional inhibitory concentration index (FICI) [17]: 0.25; fractional inhibitory concentration index (FICI) [18]: > 1
CN(C)CCOc1ccc(C(=O)/C=C/c2cccc(F)c2)cc1 | inactive |  |  |  |  |  |  |  | 
COc1cc(/C=C/C(=O)c2ccc(OC)c(OC)c2OC)cc(OC)c1 | inactive |  |  |  |  |  |  |  | 
CN(C)CCOc1ccc(C(=O)/C=C/c2ccc(F)cc2)cc1 | inactive |  |  |  |  |  |  |  | 
COc1ccc(/C=C/C(=O)c2ccc(O)cc2)c(OC)c1 | inactive | 17.3% | 24.1% | 62.7% | 89.6% | 29.1 µM | inactive | inactive | fractional inhibitory concentration index (FICI) [7]: 0.25; FICI [10]: 0.25
C[C@@H]1O[C@@H](Oc2c(-c3ccc(O)cc3)oc3cc(O)cc(O)c3c2=O)[C@H](OC(=O)/C=C/c2ccc(O)cc2)[C@H](O)[C@H]1OC(=O)/C=C/c1ccc(O)cc1 | inactive |  |  |  |  |  |  |  | 
CN(C)CCOc1ccc(C(=O)/C=C/c2ccc(C#N)cc2)cc1 | inactive |  |  |  |  |  |  |  | 
C=CCOc1ccc(C(=O)/C=C/c2cccc(OC)c2OC)cc1 | inactive |  |  |  |  |  |  |  | 
CN(C)CCOc1ccc(C(=O)/C=C/c2ccccc2)cc1 | inactive | 21.8% | 36.1% | 56.9% | 83.6% | 28.4 µM | inactive | inactive | fractional inhibitory concentration index (FICI) [17]: > 0.5; fractional inhibitory concentration index (FICI) [18]: > 0.5
CN(C)CCOc1ccc(C(=O)/C=C/c2ccc(N(C)C)cc2)cc1 | inactive | 48% | 96.5% | 97.4% | 98.7% | 7.7 µM | inactive | inactive | fractional inhibitory concentration index (FICI) [17]: inactive; fractional inhibitory concentration index (FICI) [14]: 0.5
COc1ccc(C(=O)/C=C/c2cccc(OCCN(C)C)c2)c(OC)c1OC | inactive |  |  |  |  |  |  |  | inhibition (Escherichia coli [11]): Active
COc1ccc(OC)c(/C=C/C(=O)c2ccc(O)cc2)c1 | inactive | 23.3% | 56.6% | 82.7% | 91% | 15 µM | inactive | inactive | fractional inhibitory concentration index (FICI) [7]: 0.25; fractional inhibitory concentration index (FICI) [14]: 0.25
COc1cc(/C=C/C(=O)c2cccc(OC(=O)c3ccccc3)c2)cc(OC)c1 | inactive |  |  |  |  |  |  |  | 
COc1ccc(/C=C/C(=O)c2ccc(O)cc2)cc1OC | inactive | 14% | 38.3% | 64.3% | 87.9% | 26.5 µM | inactive | inactive | fractional inhibitory concentration index (FICI) [17]: 0.25; fractional inhibitory concentration index (FICI) [18]: 0.25
CN(C)CCOc1ccc(C(=O)/C=C/c2ccc(Oc3ccccc3)cc2)cc1 | inactive | 43.4% | 68.8% | 97.5% | 99.1% | 9 µM |  |  | fractional inhibitory concentration index (FICI) [19]: 0.38; Activity (Staphylococcus aureus [20]): Active; Activity (Staphylococcus aureus [21]): Active; FICI [10]: 0.26
